Data published in ChEMBL document CHEMBL1147806, “Structure-activity relationship studies on UK-2A, a novel antifungal antibiotic from Streptomyces sp. 517-02. Part 5: Roles of the 9-membered dilactone-ring moiety in respiratory inhibition” (2006).
≈ marks a conversion by molar mass, not a printed value.

Experiments:
[1] = system: Rhodotorula mucilaginosa; test: Antifungal activity against Rhodotorula mucilaginosa IFO 0001; assay type: functional
Summary of the method: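 Compounds dissolved in DMF; MIC by serial 2-fold agar dilution on Sabouraud dextrose agar, read after 48 h cultivation at 25 °C.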

[2] = species on record: Bos taurus; test: Respiratory inhibition in bovine heart submitochondrial particles; assay type: functional
Summary of the method: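 Bovine heart submitochondrial particles prepared by the Matsuno-Yagi and Hatefi method; uncoupler-stimulated respiration with 10 mM succinate as substrate, oxygen consumption followed by oxygen electrode at 25 °C.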

Structure (SMILES) | MIC [1] | pI50 [2]
CCCCCCOC(=O)CC[C@H](NC(=O)c1cccc(NC=O)c1O)C(=O)OCCCCCC | > 100 mg/L | 7.1
CCCCCCCOC(=O)CC[C@H](NC(=O)c1nccc(OC)c1O)C(=O)OCCCCCCC | 50 mg/L (≈ 101 µM) | –
CCCCCCOC(=O)CC[C@@H](NC(=O)c1nccc(OC)c1O)C(=O)OCCCCCC | 100 mg/L (≈ 214 µM) | –
CCCCCCOC(=O)C[C@H](NC(=O)c1nccc(OC)c1O)C(=O)OCCCCCC | 100 mg/L (≈ 221 µM) | –
CCCC[C@H]1C(=O)O[C@H](C)[C@H](NC(=O)c2cccc(NC=O)c2O)C(=O)O[C@@H](C)[C@@H]1OC(=O)CC(C)C [ANTIMYCIN A3] | 0.39 mg/L (≈ 0.749 µM) | 7.4
CCCCCCOC(=O)C[C@H](NC(=O)c1ccc(OC)c(OC)c1O)C(=O)OCCCCCC | > 100 mg/L | 4.9
CCCCCCCCOC(=O)CC[C@H](NC(=O)c1nccc(OC)c1O)C(=O)OCCCCCCCC | > 100 mg/L | 5.7
CCCCCOC(=O)CC[C@H](NC(=O)c1nccc(OC)c1O)C(=O)OCCCCC | 12.5 mg/L (≈ 28.5 µM) | –
COc1ccnc(C(=O)N[C@H]2COC(=O)[C@H](Cc3ccccc3)[C@@H](OC(=O)C(C)C)[C@H](C)OC2=O)c1O | < 0.1 mg/L | 6
CCCCCCOC(=O)CC[C@H](NC(=O)c1nccc(OC)c1O)C(=O)OCCCCCC | 3.13 mg/L (≈ 6.71 µM) | 6
CCCCCCOC(=O)C[C@H](NC(=O)c1cc(O)c(OC)c(OC)c1O)C(=O)OCCCCCC | 100 mg/L (≈ 201 µM) | 5
